Compounds with a hit are over-represented: about 0.72% of the library has one in this group of screens.
mIAP act: increases mouse intestinal alkaline phosphatase activity. activation factor at 10 µM. muIAP, CDP-Star luminescence, 30 min; stronger effect = higher value; 1 = vehicle-only enzyme signal, 0 = enzyme-free wells. 330,000 compounds, 0.24% hits;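 active means activation factor of at least 2 at 20 µM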
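Assay system: mouse IAP enzyme / Compound: DMSO-dissolved test compounds / Timing: 30 min, room temperature / Measured by: luminescence from enzymatic CDP-Star hydrolysis / Control set: DMSO-only wells, enzyme-free buffer wells as negative control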
hIAP act: human IAP activation; P09923; purified human IAP, CDP-Star luminescence, 30 min; stronger effect = higher value; 1 = vehicle-only enzyme, 0 = enzyme-free background; activation factor at 10 µM; 330,000 compounds, 0.16% hits;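 active means activation factor of the enzyme at least 2-fold when tested at 20 µM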
Target sequence (P09923 whole entry, looked up): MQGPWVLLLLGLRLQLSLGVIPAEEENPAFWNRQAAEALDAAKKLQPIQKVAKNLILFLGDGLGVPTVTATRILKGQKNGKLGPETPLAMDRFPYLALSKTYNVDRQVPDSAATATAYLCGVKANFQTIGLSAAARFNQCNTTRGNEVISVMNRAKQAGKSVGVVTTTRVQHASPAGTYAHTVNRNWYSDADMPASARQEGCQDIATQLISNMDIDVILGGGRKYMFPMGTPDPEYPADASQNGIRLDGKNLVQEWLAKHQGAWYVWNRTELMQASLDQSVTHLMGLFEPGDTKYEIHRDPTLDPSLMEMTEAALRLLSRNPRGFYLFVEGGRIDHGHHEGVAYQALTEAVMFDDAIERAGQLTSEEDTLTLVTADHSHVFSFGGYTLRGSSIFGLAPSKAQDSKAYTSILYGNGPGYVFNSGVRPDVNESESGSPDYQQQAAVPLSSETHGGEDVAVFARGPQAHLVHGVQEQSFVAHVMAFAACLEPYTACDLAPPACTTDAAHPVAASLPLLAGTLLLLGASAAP
mIAP block: blocks mouse intestinal alkaline phosphatase | purified mouse IAP, CDP-Star luminescence, 30 min | 330,000 compounds, 0.2% hits | inhibition, % at 10 µM | AID 2806;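 active means inhibition of at least 40% at 10 µM in the primary screen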;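 further: plate controls were DMSO with enzyme for no effect and no enzyme wells for full effect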
hIAP block: blocks human intestinal alkaline phosphatase; 330,000 compounds, 0.12% hits; purified IAP, CDP-Star luminescence, 30 min; inhibition, % at 10 µM; P09923;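 active means inhibition reaching a set limit with compound at 10 µM in the primary screen, cut at about 35% in these data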;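 further: plate controls were DMSO wells with enzyme for no effect and no-enzyme buffer wells for full effect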
bIAP activator: intestinal alkaline phosphatase (bovine) activation; purified bovine IAP, CDP-star luminescence, 30 min; stronger effect = higher value; fold of DMSO-control signal, blank-subtracted; activation factor at 20 µM; 200,000 compounds, 0.17% hits; AID 1016;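 active means activation factor of 2 or more at 20 µM, a signal rise over negative controls twice the positive control's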
bIAP inh: intestinal alkaline phosphatase (bovine) inhibition; purified bovine IAP, CDP-star luminescence, 30 min; inhibition, % at 20 µM; 190,000 tested, under 10 active; AID 1019;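 active means over 50% inhibition of intestinal alkaline phosphatase at 20 µM in the single-dose screen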
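Incubation: 30 min reaction at room temperature / Material: purified bovine intestinal alkaline phosphatase (IAP) enzyme / Input: enzyme at 1/65,000,000 dilution / Dosing: 20 µM single dose / Signal: CDP-star luminescence signal / Reagent: CDP-star chemiluminescent phosphatase substrate, 30 µM final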
* = called active by the depositor.

What do the screens show for `Nc1[nH]nc2nc(NCc3ccccc3)c3c(c12)CCN(Cc1ccccc1)C3`?
mIAP act: 1.16; hIAP act: 1.01; mIAP block: -15.9; hIAP block: -1.0; bIAP activator: 4.7*; bIAP inh: -370.5

What do the screens show for `COc1ccccc1CNC(=O)[C@H](C)NC(=O)C1CCN(C(=O)[C@H](CCSC)NC(=O)OC(C)(C)C)CC1`?
mIAP act: 0.911; hIAP act: 0.914; mIAP block: 8.9; hIAP block: 8.6

What do the screens show for `Cc1ccccc1-c1nnc(NC(=O)c2cc3ccccc3oc2=O)s1`?
bIAP activator: 0.9; bIAP inh: 12.5

How did O=C(CNc1ccc(F)cc1Cl)Nc1cccc(S(=O)(=O)N2CCCCC2)c1 do in these assays?
mIAP act: 1.89; hIAP act: 1.14; mIAP block: -89.4; hIAP block: -14.2

What do the screens show for `O=C(NCCS(=O)(=O)N1CCN(c2cccc(Cl)c2)CC1)c1ccco1`?
mIAP act: 0.93; hIAP act: 0.968; mIAP block: 7.0; hIAP block: 3.2

What do the screens show for `CC(Cc1cccs1)NC(=O)Nc1cccc(Cl)c1` (stereo unspecified)?
mIAP act: 2.27*; hIAP act: 0.943; mIAP block: -127.3; hIAP block: 5.7; bIAP activator: 0.7; bIAP inh: 30.5

What do the screens show for `N#Cc1c(NCCN)nc(NCc2ccccc2)c2c1CCN(Cc1ccccc1)C2`?
bIAP activator: 3*; bIAP inh: -195.4

How did COc1ccc(NC(=O)c2ccco2)cc1NC(=O)c1ccccc1[N+](=O)[O-] do in these assays?
mIAP act: 1.02; hIAP act: 1.04; mIAP block: -2.3; hIAP block: -3.7

What do the screens show for `Cc1ccc(N2CC(C(=O)N3CCC(C(=O)Nc4nnc(C(C)(C)C)s4)CC3)CC2=O)cc1` (stereo unspecified)?
mIAP act: 0.974; hIAP act: 1.01; mIAP block: 2.6; hIAP block: -1.3

How did COc1ccc(C2C(C(=O)Nc3cc(OC)c(OC)c(OC)c3)c3ccccc3C(=O)N2C)cc1 (stereo unspecified) do in these assays?
mIAP act: 2.02*; hIAP act: 1.36; mIAP block: -101.7; hIAP block: -35.6; bIAP activator: 2.2*; bIAP inh: -123.4

What do the screens show for `Cc1c(C(=O)O)sc2nc3n(c(=O)c12)CCC(C)CC3` (stereo unspecified)?
mIAP act: 0.59; hIAP act: 1.14; mIAP block: 41.0*; hIAP block: -14.2; bIAP activator: 1.1; bIAP inh: -5.2

How did O=C(N/N=C/c1ccc(O)cc1)c1cc(-c2ccc3c(c2)OCO3)n[nH]1 do in these assays?
mIAP act: 0.865; hIAP act: 0.645; mIAP block: 13.5; hIAP block: 35.5*; bIAP activator: 0.9; bIAP inh: 11.4

What do the screens show for `O=C1/C(=C\c2ccco2)SC(=S)N1Cc1ccccc1`?
mIAP act: 0.429; hIAP act: 1.07; mIAP block: 57.1*; hIAP block: -6.8; bIAP activator: 0.9; bIAP inh: 10.2

What do the screens show for `Cc1cc(O)c(CN(C)C)c2c1C(=O)/C(=C/c1ccco1)O2`?
mIAP act: 0.815; hIAP act: 1.04; mIAP block: 18.5; hIAP block: -4.1

How did N#CC1=C(S)N(c2ccccc2)C(c2ccc(-c3cc(Cl)ccc3Cl)o2)NC1=O (stereo unspecified) do in these assays?
mIAP act: 0.835; hIAP act: 0.948; mIAP block: 16.5; hIAP block: 5.2; bIAP activator: 2*; bIAP inh: -101.1

How did O=C(CCCN1C(=O)/C(=C\c2ccco2)SC1=S)Nc1ccc2ccccc2c1 do in these assays?
mIAP act: 0.588; hIAP act: 0.989; mIAP block: 41.2*; hIAP block: 1.1; bIAP activator: 0.9; bIAP inh: 9.2

How did NC1=NC2(CCCCC2)n2c(nc3ccccc32)N1 do in these assays?
mIAP act: 1.04; hIAP act: 0.988; mIAP block: -3.9; hIAP block: 1.2; bIAP activator: 2.2*; bIAP inh: -116.8

Results for COc1ccc(Cl)cc1NC(=O)CN(C)C(=O)c1cn(-c2ccccc2)nc1-c1cccnc1 ?
mIAP act: 1.07; hIAP act: 1.01; mIAP block: -6.8; hIAP block: -1.4

How did COc1ccc(-n2c(C)cc(/C=C3\SC(=S)NC3=O)c2C)cc1 do in these assays?
mIAP act: 0.727; hIAP act: 1.1; mIAP block: 27.3; hIAP block: -9.6; bIAP activator: 0.5; bIAP inh: 45.1

How did CCOC(=O)c1cn(Cc2cccc(Cl)c2)c2cc(C)nn2c1=O do in these assays?
mIAP act: 0.962; hIAP act: 1.68; mIAP block: 3.8; hIAP block: -68.0

How did C[C@H](CO)N1C[C@H](C)[C@@H](CN(C)S(C)(=O)=O)Oc2ccc(NC(=O)Nc3ccc(C(F)(F)F)cc3)cc2C1=O do in these assays?
mIAP act: 2.26*; hIAP act: 1.04; mIAP block: -126.0; hIAP block: -3.8

How did COc1ccccc1NC(=O)CN1CCN(C2c3ccccc3-c3ccccc32)CC1 do in these assays?
mIAP act: 1.09; hIAP act: 1.1; mIAP block: -9.1; hIAP block: -9.8; bIAP activator: 2*; bIAP inh: -95.5

What do the screens show for `CCCN(CCC)C(=O)CSc1nc2n[nH]c(C)c2c(=N)n1-c1ccc(OC)cc1`?
mIAP act: 1.28; hIAP act: 1.1; mIAP block: -27.6; hIAP block: -10.5; bIAP activator: 2.9*; bIAP inh: -190.4

How did CCN(C1=NS(=O)(=O)c2ccccc21)N(CC)S(=O)(=O)c1ccc(C)cc1 do in these assays?
mIAP act: 0.789; hIAP act: 1.04; mIAP block: 21.1; hIAP block: -3.9; bIAP activator: 0.9; bIAP inh: 9.2

Results for CCCCNc1nc2ccccc2[nH]1 ?
mIAP act: 0.907; hIAP act: 1.14; mIAP block: 9.3; hIAP block: -14.4; bIAP activator: 3.1*; bIAP inh: -209.9

How did Cc1ccc(SCCNC(=S)Nc2cc(C)cc(C)c2)cc1 do in these assays?
mIAP act: 3.32*; hIAP act: 0.893; mIAP block: -232.1; hIAP block: 10.7; bIAP activator: 0.6; bIAP inh: 40.1

What do the screens show for `CC(C)NC(=O)Nc1ccc2c(c1)C(=O)N([C@H](C)CO)C[C@@H](C)[C@@H](CN(C)C(=O)NC1CCCCC1)O2`?
mIAP act: 1.2; hIAP act: 0.874; mIAP block: -20.2; hIAP block: 12.6

Results for O=C(Nc1ccc(F)cc1)C1CCCCC1 ?
mIAP act: 0.989; hIAP act: 1.11; mIAP block: 1.1; hIAP block: -11.2; bIAP activator: 1.1; bIAP inh: -6.0

What do the screens show for `O=c1c2ccccc2nc(SCc2nc(-c3ccccc3)no2)n1-c1ccc(F)cc1`?
mIAP act: 0.925; hIAP act: 1.17; mIAP block: 7.5; hIAP block: -16.5; bIAP activator: 0.8; bIAP inh: 16.0
